# Experimental data taken from ChEMBL document CHEMBL1240500, “Peptidyl alpha-ketoamides with nucleobases, methylpiperazine, and dimethylaminoalkyl substituents as calpain inhibitors” (J Med Chem, 2010).
# Key:
# [1] = molecular target: T1, Calpain-1 catalytic subunit (Sus scrofa, UniProt P35750); assay: Inhibition of porcine erythrocyte calpain 1
# T1 sequence (P35750 whole entry): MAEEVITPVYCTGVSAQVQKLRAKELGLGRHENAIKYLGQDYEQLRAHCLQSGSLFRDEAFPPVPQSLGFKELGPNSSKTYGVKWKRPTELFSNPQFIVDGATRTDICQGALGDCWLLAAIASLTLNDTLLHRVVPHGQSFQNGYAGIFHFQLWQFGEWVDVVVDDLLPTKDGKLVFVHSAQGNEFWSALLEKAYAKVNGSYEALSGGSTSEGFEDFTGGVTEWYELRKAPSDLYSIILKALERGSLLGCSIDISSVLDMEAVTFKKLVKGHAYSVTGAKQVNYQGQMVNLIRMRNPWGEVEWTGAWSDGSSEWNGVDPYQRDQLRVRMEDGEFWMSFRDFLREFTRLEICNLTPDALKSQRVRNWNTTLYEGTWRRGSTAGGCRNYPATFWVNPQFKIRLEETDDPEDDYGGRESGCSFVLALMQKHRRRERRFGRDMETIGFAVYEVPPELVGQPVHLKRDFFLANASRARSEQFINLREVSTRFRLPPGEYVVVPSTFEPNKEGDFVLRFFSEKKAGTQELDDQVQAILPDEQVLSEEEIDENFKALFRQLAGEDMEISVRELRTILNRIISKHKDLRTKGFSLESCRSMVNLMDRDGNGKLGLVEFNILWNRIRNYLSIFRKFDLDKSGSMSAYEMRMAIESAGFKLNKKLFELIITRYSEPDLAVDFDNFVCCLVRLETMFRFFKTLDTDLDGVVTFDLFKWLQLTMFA
# [2] = molecular target: T2, Calpain-2 catalytic subunit (Sus scrofa, UniProt P43367); assay: Inhibition of porcine kidney calpain 2
# T2 sequence (P43367 whole entry): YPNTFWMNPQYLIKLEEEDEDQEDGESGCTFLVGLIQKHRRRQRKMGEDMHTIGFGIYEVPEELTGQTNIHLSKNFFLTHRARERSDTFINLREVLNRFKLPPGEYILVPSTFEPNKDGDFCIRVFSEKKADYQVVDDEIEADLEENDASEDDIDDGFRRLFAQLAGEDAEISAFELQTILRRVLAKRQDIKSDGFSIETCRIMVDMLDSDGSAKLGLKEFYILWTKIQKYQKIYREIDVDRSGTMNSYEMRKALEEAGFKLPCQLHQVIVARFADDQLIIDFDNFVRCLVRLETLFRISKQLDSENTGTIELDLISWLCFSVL
# [3] = molecular target: Cathepsin B (Homo sapiens, UniProt P07858); assay: Inhibition of human liver cathepsin B
# Outline: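 Human liver cathepsin B was DTT-activated (final 0.4 µM) in 0.1 M NaHPO4 pH 6.0 with 1.25 mM EDTA, 0.01% Brij and <5% DMSO. Cbz-Arg-Arg-AMC was used at 0.5, 0.2 and 0.1 µM, with ≥5 inhibitor concentrations. AMC fluorescence was read at ex 360/em 465 nm. Ki was taken from Dixon plots of 1/v versus [I].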
# [4] = Drug level in C57BL/6 mouse spleen at 24 mg/kg, iv after 1 hr by HPLC analysis; format: ADME, organism-based; design: dose 24 mg/kg, route intravenous; conditions: read-out: Drug uptake
# Outline: (§1)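 7-week-old female C57BL/6 mice got 24 mg/kg subcutaneously (N = 2) or intravenously (N = 3). They were perfused with buffered saline at 37 °C and killed at 1 h. Tissues were homogenized 5% w/v in water with internal standard. LC-MS/MS used ESI+ MRM and a Zorbax Extend C18 column. Concentration came from the analyte/internal-standard area ratio against calibration standards made in undosed control tissue (0.10–1.00 µM). Errors came from repeat injections.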
# [5] = Drug level in C57BL/6 mouse kidney at 24 mg/kg, iv after 1 hr by HPLC analysis; format: ADME, organism-based; design: dose 24 mg/kg, route intravenous; conditions: read-out: Drug uptake; outline: as §1
# [6] = Drug level in C57BL/6 mouse heart at 24 mg/kg, iv after 1 hr by HPLC analysis; format: ADME, organism-based; design: dose 24 mg/kg, route intravenous; conditions: read-out: Drug uptake; outline: as §1
# [7] = Drug level in C57BL/6 mouse serum at 24 mg/kg, sc after 1 hr by HPLC analysis; format: ADME, organism-based; design: dose 24 mg/kg, route subcutaneous; conditions: read-out: Drug uptake; outline: as §1
# [8] = Drug level in C57BL/6 mouse spleen at 24 mg/kg, sc after 1 hr by HPLC analysis; format: ADME, organism-based; design: dose 24 mg/kg, route subcutaneous; conditions: read-out: Drug uptake; outline: as §1
# [9] = Drug level in C57BL/6 mouse peripheral nerve at 24 mg/kg, iv after 1 hr by HPLC analysis; format: ADME, organism-based; design: dose 24 mg/kg, route intravenous; conditions: read-out: Drug uptake; outline: as §1
# [10] = Drug level in C57BL/6 mouse kidney at 24 mg/kg, sc after 1 hr by HPLC analysis; format: ADME, organism-based; design: dose 24 mg/kg, route subcutaneous; conditions: read-out: Drug uptake; outline: as §1
# [11] = Drug level in C57BL/6 mouse heart at 24 mg/kg, sc after 1 hr by HPLC analysis; format: ADME, organism-based; design: dose 24 mg/kg, route subcutaneous; conditions: read-out: Drug uptake; outline: as §1
# [12] = Drug level in C57BL/6 mouse liver at 24 mg/kg, sc after 1 hr by HPLC analysis; format: ADME, organism-based; design: dose 24 mg/kg, route subcutaneous; conditions: read-out: Drug uptake; outline: as §1
# [13] = Drug level in C57BL/6 mouse liver at 24 mg/kg, iv after 1 hr by HPLC analysis; format: ADME, organism-based; design: dose 24 mg/kg, route intravenous; conditions: read-out: Drug uptake; outline: as §1
# [14] = molecular target: T3, Calpain-1 catalytic subunit (Sus scrofa) (UniProt P35750); assay: Ratio of compound Ki to AK295 Ki for porcine erythrocyte calpain 1
# T3 sequence (whole entry): T1 sequence (P35750 whole entry)
# [15] = Drug level in C57BL/6 mouse brain at 24 mg/kg, sc after 8 hrs by HPLC analysis; format: ADME, organism-based; design: dose 24 mg/kg, route subcutaneous; conditions: read-out: Drug uptake
# Outline: (§2)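 7-week-old female C57BL/6 mice (N = 3 per time point) got 24 mg/kg subcutaneously, were perfused with buffered saline at 37 °C, and were killed at 1, 2, 4 or 8 h. Brain was homogenized 5% w/v in water with internal standard spiked in. LC-MS/MS used ESI+ MRM and a Symmetry Shield C18 column. Quantitation was by peak-area ratio against plasma calibration standards.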
# [16] = Drug level in C57BL/6 mouse brain at 24 mg/kg, sc after 2 hrs by HPLC analysis; format: ADME, organism-based; design: dose 24 mg/kg, route subcutaneous; conditions: read-out: Drug uptake; outline: as §2
Compound,Ki [1],Ki [2],Ki [3],Ratio [14],also measured
CC(C)C[C@H](NC(=O)OCc1ccccc1)C(=O)NC(Cc1ccccc1)C(=O)C(=O)NCCCN1CCN(C)CC1 (some centres undefined),1370 nM,6360 nM,111000 nM,–,–
CC(C)C[C@H](NC(=O)OCc1ccccc1)C(=O)NC(Cc1ccccc1)C(=O)C(=O)NCCN(C)C (some centres undefined),711 nM,3520 nM,475000 nM,–,–
CCC(NC(=O)[C@H](CC(C)C)NC(=O)OCc1ccccc1)C(=O)C(=O)NCCCN1CCOCC1 (some centres undefined),150 nM,41 nM,6900 nM,–,concentration at 1 h [4]: 1320 ng/g; concentration at 1 h [5]: 1820 ng/g; concentration at 1 h [6]: 561 ng/g; concentration at 1 h [7]: 895 ng/g; concentration at 1 h [8]: 1380 ng/g; concentration at 1 h [9]: 333 ng/g; concentration at 1 h [10]: 936 ng/g; concentration at 1 h [11]: 541 ng/g; concentration at 1 h [12]: 1550 ng/g; concentration at 1 h [13]: 943 ng/g
COc1nc(N)c2ncn(CCCNC(=O)C(=O)C(Cc3ccccc3)NC(=O)[C@H](CC(C)C)NC(=O)OCc3ccccc3)c2n1 (some centres undefined),41 nM,209 nM,2340 nM,3,–
CCC(NC(=O)[C@H](CC(C)C)NC(=O)OCc1ccccc1)C(=O)C(=O)NCCCn1cnc2c(N)nc(OC)nc21 (some centres undefined),23 nM,77 nM,880 nM,3,–

# Further compounds by falling Ki [1], results first:
Ki [1],Ki [2],Ki [3],Compound,Ratio [14],also measured
640 nM,286 nM,1420 nM,CCC(NC(=O)[C@H](CC(C)C)NC(=O)OCc1ccccc1)C(=O)C(=O)NCCCN1CCN(C)CC1 (some centres undefined),–,concentration at 2 h [16]: 1140 ng/g
480 nM,438 nM,440 nM,CC(C)C[C@H](NC(=O)OCc1ccccc1)C(=O)NC(Cc1ccccc1)C(=O)C(=O)NCCCn1ccc(N)nc1=O (some centres undefined),–,–
226 nM,844 nM,75500 nM,CC(C)C[C@H](NC(=O)OCc1ccccc1)C(=O)NC(Cc1ccccc1)C(=O)C(=O)NCCCN(C)C (some centres undefined),–,–
165 nM,1140 nM,750 nM,CCC(NC(=O)[C@H](CC(C)C)NC(=O)OCc1ccccc1)C(=O)C(=O)NCCCn1ccc(N)nc1=O (some centres undefined),–,–
55 nM,68 nM,1750 nM,CC(C)C[C@H](NC(=O)OCc1ccccc1)C(=O)NC(Cc1ccccc1)C(=O)C(=O)NCCCn1cnc2c(N)ncnc21 (some centres undefined),3,–
53 nM,70 nM,800 nM,CCC(NC(=O)[C@H](CC(C)C)NC(=O)OCc1ccccc1)C(=O)C(=O)NCCCn1cnc2c(N)ncnc21 (some centres undefined),3,concentration at 8 h [15]: 1170 ng/g
